Data reported in ChEMBL document CHEMBL3745678, “Novel β-Carboline/Hydroxamic Acid Hybrids Targeting Both Histone Deacetylase and DNA Display High Anticancer Activity via Regulation of the p53 Signaling Pathway” (J Med Chem, 2015).
Active and inactive are the calls of the source. The rule behind the calls is not given here.

Tests used:
[1] = Antiproliferative activity against human HCT116 cells assessed as cell viability after 48 hrs by MTT assay; format: functional, cell-based, HCT-116; conditions: for IC50: Homo sapiens, HCT-116, 48 h
[2] = tested on: HCT-116; test: Induction of DNA damage in human HCT116 cells assessed as histone H2AX phosphorylation at S139 at 1 to 5 uM after 12 hrs by western blot analysis; format: functional, cell-based
Procedure, shortened: (§1)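 DNA-damage marker. HCT116 cells treated 12 h with compound or vehicle. Lysates immunoblotted with anti-H2AX S139ph, and β-actin served as the control. Relative levels were obtained by densitometric scanning; means ± SD of three separate experiments.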

[3] = target: T1, Histone deacetylase 8 (Homo sapiens, UniProt Q9BY41); test: Inhibition of recombinant human HDAC8 using Boc-Lys (Ac)-AMC as substrate after 60 mins by fluorometric analysis
T1 sequence (Q9BY41 whole entry): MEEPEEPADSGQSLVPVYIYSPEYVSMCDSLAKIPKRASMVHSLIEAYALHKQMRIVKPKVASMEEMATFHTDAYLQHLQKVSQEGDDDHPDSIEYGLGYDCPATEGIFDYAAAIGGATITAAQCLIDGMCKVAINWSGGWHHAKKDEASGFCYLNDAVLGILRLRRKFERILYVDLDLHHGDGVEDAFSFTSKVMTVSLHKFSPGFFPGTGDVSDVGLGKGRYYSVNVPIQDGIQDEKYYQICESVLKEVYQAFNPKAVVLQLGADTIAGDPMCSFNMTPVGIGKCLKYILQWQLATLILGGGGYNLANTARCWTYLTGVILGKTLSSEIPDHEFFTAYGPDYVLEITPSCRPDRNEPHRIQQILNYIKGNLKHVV

[4] = tested on: HCT-116; test: Potency index, ratio of SAHA IC50 to compound IC50 for human HCT116 cells; format: functional
Procedure, shortened: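 HCT116 cells seeded at 10^4 cells/ml and adhered overnight, then treated 48 h over a concentration series with 0.1% DMSO as control. MTT readout; IC50 derived from inhibition % = (1 − OD treated/OD control) × 100, three independent measurements. Index = SAHA IC50 ÷ compound IC50.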

[5] = target: Cellular tumor antigen p53 (Homo sapiens) (UniProt P04637); test: Induction of p53 activation in human HCT116 cells assessed as upregulation of p21 expression at 1 to 5 uM after 12 hrs by western blot analysis; format: cell-based; conditions: HCT-116
Procedure, shortened: (§2)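 HCT116 cells exposed 12 h to compound or vehicle, then lysed on ice in PBS with 1% NP-40, 0.5% deoxycholate, 0.1% SDS and protease inhibitors. Up to 50 µg protein run on SDS-PAGE and immunoblotted for phospho-p53 (Ser15), p53 and p21. Bands quantified by densitometry against β-actin; mean ± SD of three experiments.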

[6] = target: Histone deacetylase; test: Inhibition of HDAC in human HeLa cell nuclear extract using Boc-Lys (Ac)-AMC as substrate after 60 mins by fluorometric analysis; format: cell-based
[7] = tested on: LoVo; test: Antiproliferative activity against human LoVo cells assessed as cell viability after 48 hrs by MTT assay; format: functional, cell-based
[8] = Antiproliferative activity against human SW620 cells assessed as cell viability after 48 hrs by MTT assay; format: functional, cell-based; conditions: SW-620, 48 h
[9] = tested on: SW480; test: Antiproliferative activity against human SW480 cells assessed as cell viability after 48 hrs by MTT assay; format: functional, cell-based; conditions: SW480, 48 h
[10] = tested on: HCT-116; test: Induction of DNA damage in human HCT116 cells assessed as histone H2AX phosphorylation at S139 after 12 hrs by western blot analysis; format: functional, cell-based; procedure, shortened: as §1
[11] = target: T2, Protein deacetylase HDAC6 (Homo sapiens, UniProt Q9UBN7); test: Inhibition of recombinant human HDAC6 using Boc-Lys (Ac)-AMC as substrate after 60 mins by fluorometric analysis
T2 sequence (Q9UBN7 whole entry): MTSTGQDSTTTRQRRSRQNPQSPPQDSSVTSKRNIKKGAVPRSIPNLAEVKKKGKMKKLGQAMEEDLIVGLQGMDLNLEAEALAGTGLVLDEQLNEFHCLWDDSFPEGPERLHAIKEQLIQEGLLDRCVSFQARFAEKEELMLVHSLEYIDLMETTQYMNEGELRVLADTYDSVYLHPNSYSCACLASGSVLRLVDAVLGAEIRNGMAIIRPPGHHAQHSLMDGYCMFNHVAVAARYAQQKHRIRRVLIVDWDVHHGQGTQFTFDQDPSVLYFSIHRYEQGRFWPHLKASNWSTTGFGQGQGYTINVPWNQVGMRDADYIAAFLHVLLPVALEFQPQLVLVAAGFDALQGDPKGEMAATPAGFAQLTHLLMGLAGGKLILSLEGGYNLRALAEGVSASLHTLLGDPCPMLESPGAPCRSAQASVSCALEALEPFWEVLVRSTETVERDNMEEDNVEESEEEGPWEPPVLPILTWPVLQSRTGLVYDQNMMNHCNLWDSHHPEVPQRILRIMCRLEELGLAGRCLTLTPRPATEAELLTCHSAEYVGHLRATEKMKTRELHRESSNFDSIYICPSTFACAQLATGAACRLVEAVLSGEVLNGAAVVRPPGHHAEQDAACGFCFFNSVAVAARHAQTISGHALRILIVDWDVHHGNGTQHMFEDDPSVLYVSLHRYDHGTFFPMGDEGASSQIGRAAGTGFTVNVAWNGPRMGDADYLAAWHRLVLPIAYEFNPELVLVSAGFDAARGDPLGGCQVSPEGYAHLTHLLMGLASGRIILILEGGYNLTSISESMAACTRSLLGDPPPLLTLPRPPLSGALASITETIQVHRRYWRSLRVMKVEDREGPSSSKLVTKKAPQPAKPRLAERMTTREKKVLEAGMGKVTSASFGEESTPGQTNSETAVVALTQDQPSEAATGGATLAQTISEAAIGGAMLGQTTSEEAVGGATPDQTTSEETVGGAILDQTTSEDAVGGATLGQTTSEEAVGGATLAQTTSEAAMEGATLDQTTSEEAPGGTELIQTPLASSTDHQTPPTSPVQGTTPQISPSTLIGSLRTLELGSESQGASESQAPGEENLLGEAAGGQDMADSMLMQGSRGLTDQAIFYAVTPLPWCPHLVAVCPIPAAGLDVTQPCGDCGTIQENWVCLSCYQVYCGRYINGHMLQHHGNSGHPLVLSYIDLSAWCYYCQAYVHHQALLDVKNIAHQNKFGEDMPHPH

[12] = target: Histone deacetylase 1 (Homo sapiens, UniProt Q13547); test: Inhibition of recombinant human HDAC1 using Boc-Lys (Ac)-AMC as substrate after 60 mins by fluorometric analysis
[13] = tested on: HCT-116; test: Induction of apoptosis in human HCT116 cells at 5 uM after 48 hrs by annexin V-FITC/propidium iodide staining-based flow cytometric analysis; format: functional
Procedure, shortened: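 HCT116 cells cultured overnight, then exposed in triplicate for 48 h to 0.1, 1.0 or 5.0 µM, SAHA 5.0 µM or vehicle. Stained with FITC-Annexin V/PI for 15 min at room temperature.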

[14] = target: Cellular tumor antigen p53 (Homo sapiens) (UniProt P04637); test: Activation of p53 in human HCT116 cells assessed as p53 phosphorylation at ser15 residue at 0.1 to 5 uM after 12 hrs by western blot analysis; format: cell-based; conditions: HCT-116; procedure, shortened: as §2
[15] = tested on: HCT-116; test: Induction of PARP cleavage in human HCT116 cells at 1 to 5 uM after 48 hrs by western blot analysis; format: functional, cell-based
Procedure, shortened: (§3)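 HCT116 cells treated 48 h with or without compound. Western blots probed for Bax, Bcl-2, cleaved caspase-3 and PARP. Band intensities relative to β-actin by densitometry; means ± SD from three separate experiments.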

[16] = Antitumor activity against human HCT116 cells xenografted in BALB/c mouse assessed as tumor weight at 90 mg/kg, po measured twice per week over 22 days (reference value: 1.38 +/- 0.13 g); format: functional, HCT-116
[17] = tested on: HCT-116; test: Induction of caspase-3 cleavage in human HCT116 cells at 1 to 5 uM after 48 hrs by western blot analysis; format: functional, cell-based; procedure, shortened: as §3
[18] = Cytotoxicity against rat IEC-18 cells assessed as survival after 48 hrs by MTT assay; format: cell-based
Procedure, shortened: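 HCT116 and rat IEC-18 cells incubated 48 h over a 0–5 µM range. Viability measured by MTT and expressed as % of control. GI50 taken from the inhibition curves; three independent experiments.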

[19] = target: Cellular tumor antigen p53 (Homo sapiens) (UniProt P04637); test: Induction of p53 activation in human HCT116 cells assessed as upregulation of p21 expression at 0.1 to 5 uM after 12 hrs by western blot analysis; format: cell-based; conditions: HCT-116; procedure, shortened: as §2
[20] = target: Cellular tumor antigen p53 (Homo sapiens) (UniProt P04637); test: Activation of p53 in human HCT116 cell at 0.1 to 5 uM after 12 hrs by western blot analysis; format: cell-based; conditions: HCT-116; procedure, shortened: as §2
[21] = tested on: HCT-116; test: Induction of DNA damage in human HCT116 cells assessed as histone H2AX phosphorylation at S139 at 20 uM after 12 hrs by western blot analysis; format: functional, cell-based
Procedure, shortened: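 HCT116 cells treated for 12 h, then lysed on ice in PBS with 1% Nonidet P-40, 0.5% sodium deoxycholate, 0.1% SDS and protease inhibitors. Up to 50 µg protein run on SDS-PAGE and blotted to PVDF. Probed overnight at 4 °C with anti-H2AX S139ph, with ECL detection. Band intensity scanned relative to β-actin, three separate experiments.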

[22] = tested on: LoVo; test: Antiproliferative activity against human LoVo cells at 25 uM after 48 hrs by MTT assay; format: functional, cell-based
Procedure, shortened: (§4)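 Single-point screen at 25 µM in HCT116, SW620 and LOVO cells. Cells seeded at 10^4 cells/ml in DMEM + 10% FBS and left to adhere overnight at 37 °C, 5% CO2. MTT read 48 h after dosing with 0.1% DMSO as the negative control. Inhibition % = (1 − OD treated/OD control) × 100; mean ± SD of three measurements.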

[23] = tested on: HCT-116; test: Antiproliferative activity against human HCT116 cells at 25 uM after 48 hrs by MTT assay; format: functional, cell-based; procedure, shortened: as §4
[24] = tested on: SW-620; test: Antiproliferative activity against human SW620 cells at 25 uM after 48 hrs by MTT assay; format: functional, cell-based; procedure, shortened: as §4

Chain of Cellular tumor antigen p53 (Homo sapiens) (P04637 whole entry, looked up): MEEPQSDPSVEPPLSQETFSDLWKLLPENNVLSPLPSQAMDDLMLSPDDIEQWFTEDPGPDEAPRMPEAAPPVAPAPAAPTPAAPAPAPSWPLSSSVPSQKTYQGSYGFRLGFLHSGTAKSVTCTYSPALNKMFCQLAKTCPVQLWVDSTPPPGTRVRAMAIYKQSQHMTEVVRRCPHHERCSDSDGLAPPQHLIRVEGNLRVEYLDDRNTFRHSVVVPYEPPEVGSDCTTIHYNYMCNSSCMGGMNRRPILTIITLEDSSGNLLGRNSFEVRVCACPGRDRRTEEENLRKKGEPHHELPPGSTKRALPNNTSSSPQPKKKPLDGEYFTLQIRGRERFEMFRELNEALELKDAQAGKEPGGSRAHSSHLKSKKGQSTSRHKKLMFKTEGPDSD
Chain of Histone deacetylase 1 (Q13547 whole entry): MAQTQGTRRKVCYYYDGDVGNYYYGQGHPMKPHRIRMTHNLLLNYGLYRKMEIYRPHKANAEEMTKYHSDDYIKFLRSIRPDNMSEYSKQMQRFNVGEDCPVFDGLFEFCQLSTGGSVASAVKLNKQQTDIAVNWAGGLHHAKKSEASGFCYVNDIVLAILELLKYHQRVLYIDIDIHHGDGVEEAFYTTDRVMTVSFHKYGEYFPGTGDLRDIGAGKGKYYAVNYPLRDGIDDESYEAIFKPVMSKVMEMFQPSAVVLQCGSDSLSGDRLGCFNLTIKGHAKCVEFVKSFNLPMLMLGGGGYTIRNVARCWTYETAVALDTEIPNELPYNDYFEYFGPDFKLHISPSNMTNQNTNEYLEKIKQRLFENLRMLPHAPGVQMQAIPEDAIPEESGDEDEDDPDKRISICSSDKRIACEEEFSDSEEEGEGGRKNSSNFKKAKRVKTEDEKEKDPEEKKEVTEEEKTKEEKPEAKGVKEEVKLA

SMILES	IC50 [1] [nM]	Activity [2]	IC50 [3] [nM]	Ratio IC50 [4]	IC50 [6] [nM]	IC50 [7] [nM]	IC50 [8] [nM]	IC50 [9] [nM]	IC50 [11] [nM]	IC50 [12] [nM]	also measured
COc1ccc(-c2nc(NC(=O)NCCCC(=O)NO)cc3c4ccccc4n(C)c23)cc1	1330	Active	570	4	510	3020	1930	3150	150	240	Activity [5]: Active; Activity [10]: Dose-dependent effect
COc1ccc(-c2nc(NC(=O)NCCCCC(=O)NO)cc3c2[nH]c2ccccc23)cc1	990		200		350	2170	2020	1730	93	79	
O=C(CCCCCCC(=O)Nc1ccccc1)NO [VORINOSTAT]		Active									GI50 [1]: 4640 nM; Activity [13]: 34.3%; Activity [14]: inactive; Activity [15]: Active; Activity [16]: 0.62 g; Activity [17]: Active; GI50 at 48 h [18]: 9950 nM; Activity [19]: Active; Activity [20]: inactive
COc1ccc2c(c1)[nH]c1c(C)nccc12 [HARMINE]	46700				> 10000	53200	42800				Activity [21]: Active
COc1ccc(-c2nc(NC(=O)NCCC(=O)NO)cc3c2[nH]c2ccccc23)cc1	3080		430		430	3610	2690	3110	360	110	
COc1ccc(-c2nc(C(=O)NCCCC(=O)NO)cc3c2[nH]c2ccccc23)cc1	2720		390	2	670	3770	4460	4650	61	130	Activity [22]: Active; Activity [23]: Active; Activity [24]: Active
